Only some compounds are listed: those with a hit (about 2.3% of all), similar ones and a draw of the others.
TRPC6 act – activates the mouse TRPC6 cation channel. Q61143. HEK293-TRPC6 membrane potential dye fluorescence; stronger effect = higher value. B-score at 10 µM. 310,000 tested, 0.13% active. AID 2550;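 active means B-score of the integrated fluorescence ratio above library mean plus 3 SD, and starting fluorescence ratio within library mean plus 5 SD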;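 further: higher score means more depolarization so channel activation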
TRPC6 inhibitor – mouse TRPC6 channel inhibition | Q61143 | HEK293-TRPC6, membrane potential dye, ACh-evoked depolarization; stronger effect = lower value | B-score at 10 µM | 310,000 tested, 1.1% active | AID 2553;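 active means B-score under library mean minus 3 SD, initial fluorescence not abnormally high, positive integrated signal ratio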;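 further: B-score derived from integrated fluorescence ratio over the kinetic read; more negative B-score means stronger inhibition of depolarization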
TRPC4 PAM – TRPC4 (mouse) allosteric potentiation; HEK293 TRPC4beta/mu-opioid, DAMGO EC20, Fluo-4 Ca2+ flux; stronger effect = higher value; B-score at 10 µM; AID 2227; 310,000 tested, 0.42% active; Q9QUQ5;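 active means B-score of calcium response area above 5 SD of library B-scores, with initial fluorescence ratio within 5 SD of library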
Target sequence (Q9QUQ5 whole entry, looked up): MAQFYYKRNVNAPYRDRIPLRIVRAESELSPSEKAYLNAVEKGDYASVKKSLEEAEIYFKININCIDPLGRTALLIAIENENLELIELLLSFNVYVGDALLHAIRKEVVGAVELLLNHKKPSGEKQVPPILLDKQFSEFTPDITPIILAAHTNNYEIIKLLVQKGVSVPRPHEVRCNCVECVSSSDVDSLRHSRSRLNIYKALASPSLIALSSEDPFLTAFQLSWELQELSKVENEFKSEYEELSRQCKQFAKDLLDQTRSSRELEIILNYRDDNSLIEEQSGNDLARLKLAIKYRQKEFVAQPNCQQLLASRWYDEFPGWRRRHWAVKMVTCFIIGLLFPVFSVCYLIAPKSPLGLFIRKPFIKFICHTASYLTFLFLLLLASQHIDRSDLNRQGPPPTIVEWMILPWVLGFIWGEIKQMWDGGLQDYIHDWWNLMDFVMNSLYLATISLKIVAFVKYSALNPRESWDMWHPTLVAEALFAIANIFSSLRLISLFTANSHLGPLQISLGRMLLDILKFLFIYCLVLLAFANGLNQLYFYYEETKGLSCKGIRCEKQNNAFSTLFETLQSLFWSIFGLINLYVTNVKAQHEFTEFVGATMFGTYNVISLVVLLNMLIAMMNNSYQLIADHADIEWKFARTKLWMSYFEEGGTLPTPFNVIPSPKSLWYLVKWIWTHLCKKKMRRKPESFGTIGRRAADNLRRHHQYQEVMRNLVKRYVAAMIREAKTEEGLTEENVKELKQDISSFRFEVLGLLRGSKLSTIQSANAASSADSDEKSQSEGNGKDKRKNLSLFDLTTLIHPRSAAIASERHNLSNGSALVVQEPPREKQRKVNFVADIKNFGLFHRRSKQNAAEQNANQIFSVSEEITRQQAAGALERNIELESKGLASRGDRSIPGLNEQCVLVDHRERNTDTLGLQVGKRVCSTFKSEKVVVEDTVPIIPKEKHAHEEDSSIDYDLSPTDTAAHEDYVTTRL
TRPC4 block – TRPC4 (mouse) channel inhibition | 300,000 tested, 0.39% active | HEK293 TRPC4beta/mu-opioid, DAMGO-evoked Fluo4 calcium flux; stronger effect = lower value | B-score at 10 µM | AID 2247 | Q9QUQ5;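 active means B-score over 3 SD under the library average, no early fluorescence shift, positive overall ratio signal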
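Material: HEK293 cells with stable TRPC4beta plus mu-opioid receptor expression / Probe or stimulus: DAMGO in two steps, submaximal then maximal / Compound: single concentration per test compound / Technique: kinetic Fluo4 fluorescence imaging of calcium influx / Read-out: per-well B score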
TRPC4 agonist – activators of mouse TRPC4 channel | Q9QUQ5 | HEK293 TRPC4beta/mu-opioid, Fluo4 calcium fluorescence; stronger effect = higher value | B-score at 10 µM | 310,000 tested, 0.49% active;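 active means B-score above 5 SD of library B-scores, and initial fluorescence ratio not above library mean plus 5 SD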;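 further: positive B-score marks a calcium rise read as TRPC4 activation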
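System – HEK293 cells stably co-expressing mouse TRPC4beta and mu-opioid receptor · Signal – Fluo4 calcium-sensitive dye fluorescence, kinetic, 1 Hz baseline · Benchmarks – buffer (low) and maximal DAMGO (high) · Read-out – B score of integrated fluorescence ratio per well · Incubation – dye loading 45 min room temperature, 110 s kinetic read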
A number is an active result.

Screening Cc1ccc(C)c(OCC(O)CN2CCC(Cc3ccccc3)CC2)c1 (centres undefined) returned TRPC6 act inactive, TRPC6 inhibitor inactive, TRPC4 PAM inactive, TRPC4 block inactive and TRPC4 agonist inactive.
Screening COC(=O)c1ccccc1NC(=O)CN1CCCCC1 returned TRPC6 act inactive, TRPC6 inhibitor inactive, TRPC4 PAM inactive, TRPC4 block inactive and TRPC4 agonist inactive.
CN(C)S(=O)(=O)N1CCC(CCCC2CCN(S(=O)(=O)N(C)C)CC2)CC1 was read as TRPC6 act inactive, TRPC6 inhibitor inactive, TRPC4 PAM 23, TRPC4 block inactive and TRPC4 agonist inactive.
Cc1c(CCOC(=O)CC23CC4CC(CC(C4)C2)C3)sc[n+]1CC(=O)c1ccccc1 was read as TRPC6 act inactive, TRPC6 inhibitor inactive, TRPC4 PAM inactive, TRPC4 block -5 and TRPC4 agonist inactive.
`CCOc1ccc(-c2nnc(SCC(=O)NC(C)(C)C)nc2-c2ccc(OCC)c(OC)c2)cc1OC` gave TRPC6 act inactive, TRPC6 inhibitor inactive, TRPC4 PAM inactive, TRPC4 block inactive and TRPC4 agonist inactive.
Screening CC1CSC(N(C(=O)c2ccc(S(C)(=O)=O)cc2)c2ccc(Cl)cc2)=N1 (centres undefined) returned TRPC6 act inactive, TRPC6 inhibitor inactive, TRPC4 PAM inactive, TRPC4 block inactive and TRPC4 agonist inactive.
For CC(C)(Sc1cc(C(C)(C)C)c(O)c(C(C)(C)C)c1)Sc1cc(C(C)(C)C)c(O)c(C(C)(C)C)c1 the results were TRPC6 act inactive, TRPC6 inhibitor inactive, TRPC4 PAM inactive, TRPC4 block inactive and TRPC4 agonist 83.
`S=C(NCCc1ccccn1)NC1CCCCC1` gave TRPC6 act inactive, TRPC6 inhibitor inactive, TRPC4 PAM inactive, TRPC4 block inactive and TRPC4 agonist 97.
CN1CCN(NC(=O)c2cccc(S(=O)(=O)N3CCCCCC3)c2)CC1 was read as TRPC6 act inactive, TRPC6 inhibitor inactive, TRPC4 PAM inactive, TRPC4 block inactive and TRPC4 agonist inactive.
`Cc1ccc(NS(=O)(=O)c2ccc(NS(=O)(=O)c3cccs3)cc2)cc1` gave TRPC6 act inactive, TRPC6 inhibitor inactive, TRPC4 PAM 16, TRPC4 block inactive and TRPC4 agonist inactive.
Screening CCn1c(SCC(=O)Nc2ccccc2)nc2ccccc2c1=O returned TRPC6 act inactive, TRPC6 inhibitor inactive, TRPC4 PAM inactive, TRPC4 block -5 and TRPC4 agonist inactive.
`CCn1ccnc1CNC(=O)c1ccc2oc(CCCc3ccccc3)nc2c1` gave TRPC6 act inactive, TRPC6 inhibitor inactive, TRPC4 PAM inactive, TRPC4 block -6 and TRPC4 agonist inactive.
Screening COc1ccc2c(c1)c1ncn(CCN3CCCCC3)c(=O)c1n2C returned TRPC6 act inactive, TRPC6 inhibitor inactive, TRPC4 PAM inactive, TRPC4 block inactive and TRPC4 agonist inactive.
COc1ccc(OCC(=O)Nc2ccc(N3CCN(C(=O)c4ccccc4C)CC3)cc2)cc1 was read as TRPC6 act inactive, TRPC6 inhibitor inactive, TRPC4 PAM inactive, TRPC4 block inactive and TRPC4 agonist inactive.
Screening Cc1ccn2c(CNCCCn3cccn3)c(C(=O)N3CCCCCC3)nc2c1 returned TRPC6 act inactive, TRPC6 inhibitor inactive, TRPC4 PAM inactive, TRPC4 block -7 and TRPC4 agonist inactive.
O=C(CCn1ccc2cc(S(=O)(=O)N3CCCC3)ccc21)NCc1cccc(F)c1 was read as TRPC6 act inactive, TRPC6 inhibitor inactive, TRPC4 PAM inactive, TRPC4 block inactive and TRPC4 agonist inactive.
For Cc1ccnc(NC(=O)Cn2cc([N+](=O)[O-])cn2)c1 the results were TRPC6 act inactive, TRPC6 inhibitor inactive, TRPC4 PAM inactive, TRPC4 block -8 and TRPC4 agonist inactive.
Screening CCC(=O)Nc1cccc(-n2nnnc2SCC(=O)N2CCCCC2)c1 returned TRPC6 act inactive, TRPC6 inhibitor inactive, TRPC4 PAM 10, TRPC4 block inactive and TRPC4 agonist inactive.
Screening CN1CCN(NC(=O)c2cccc(C(F)(F)F)c2)CC1 returned TRPC6 act inactive, TRPC6 inhibitor inactive, TRPC4 PAM inactive, TRPC4 block inactive and TRPC4 agonist 53.
`Cc1cc(OCC(=O)Nc2ccc(S(=O)(=O)N3CCN(C)CC3)cc2)ccc1Cl` gave TRPC6 act inactive, TRPC6 inhibitor inactive, TRPC4 PAM inactive, TRPC4 block inactive and TRPC4 agonist inactive.
`CC1CC(C)CN(CCCNC(=O)c2nn(C)c3c2CS(=O)(=O)c2ccccc2-3)C1` (centres undefined) gave TRPC6 act inactive, TRPC6 inhibitor inactive, TRPC4 PAM inactive, TRPC4 block inactive and TRPC4 agonist 98.
CC1(C)NC(=O)N(CCOCCOc2ccc3ccccc3c2Br)C1=O was read as TRPC6 act inactive, TRPC6 inhibitor inactive, TRPC4 PAM 13, TRPC4 block inactive and TRPC4 agonist inactive.
For Cc1ccc(-n2cc(CNCCc3ncc(C)[nH]3)c(-c3ccc(F)cc3)n2)cc1 the results were TRPC6 act inactive, TRPC6 inhibitor inactive, TRPC4 PAM inactive, TRPC4 block inactive and TRPC4 agonist 133.
For CCOC(=O)c1c(-c2ccc(OC)cc2)oc2ccc(O)cc12 the results were TRPC6 act inactive, TRPC6 inhibitor inactive, TRPC4 PAM 17, TRPC4 block inactive and TRPC4 agonist inactive.
For COc1ccc(N2CCN(C(=O)c3ccc(N(C)S(=O)(=O)c4ccc(OC)cc4)cc3)CC2)cc1 the results were TRPC6 act inactive, TRPC6 inhibitor inactive, TRPC4 PAM inactive, TRPC4 block inactive and TRPC4 agonist inactive.
For CN1CCCC(OC(=O)c2cccc(Cl)c2)C1 (centres undefined) the results were TRPC6 act inactive, TRPC6 inhibitor inactive, TRPC4 PAM 12, TRPC4 block inactive and TRPC4 agonist 45.
For CCOC(=O)CN1C(=N)N(c2nc(NC(C)C)nc(NC(C)C)n2)CC1=O the results were TRPC6 act inactive, TRPC6 inhibitor inactive, TRPC4 PAM inactive, TRPC4 block inactive and TRPC4 agonist inactive.
`COc1ccc(NC(=O)c2cc(C)on2)cc1` gave TRPC6 act inactive, TRPC6 inhibitor inactive, TRPC4 PAM inactive, TRPC4 block inactive and TRPC4 agonist inactive.
Cc1cc(NC(=O)C(C)SCC(=O)O)no1 (centres undefined) was read as TRPC6 act inactive, TRPC6 inhibitor inactive, TRPC4 PAM inactive, TRPC4 block inactive and TRPC4 agonist inactive.
Screening O=C(Nc1nnc(-c2ccc(Cl)cc2)o1)Nc1ccccc1F returned TRPC6 act inactive, TRPC6 inhibitor inactive, TRPC4 PAM inactive, TRPC4 block inactive and TRPC4 agonist inactive.
Screening Cc1ccc(OCC(=O)NCCS(=O)(=O)N2CCN(c3ccccc3)CC2)cc1 returned TRPC6 act inactive, TRPC6 inhibitor inactive, TRPC4 PAM inactive, TRPC4 block inactive and TRPC4 agonist inactive.
`Cc1nc(CCNC(=O)CC2C(=O)NCCN2Cc2ccccc2)nc2c1CCC2` (centres undefined) gave TRPC6 act inactive, TRPC6 inhibitor inactive, TRPC4 PAM inactive, TRPC4 block inactive and TRPC4 agonist inactive.
